Results on 3 compounds are retold here after ChEMBL document CHEMBL4118021, “Studies of TAK1-centered polypharmacology with novel covalent TAK1 inhibitors” (Bioorg Med Chem, 2017).

For assay [1], the target named is Eukaryotic elongation factor 2 kinase (Homo sapiens) (UniProt O00418). Nature of the assay: Inhibition of eEF2K in human SKCO1 cells at 1 uM after 4 hrs using biotin labeled YIKYNSNSGFVR probe by mass-spectrometric analysis relative to control. The class given is cell-based.
The target in assay [2] is Mitogen-activated protein kinase 1 (Homo sapiens) (UniProt P28482). As to the kind of experiment: Inhibition of Erk2 in human SKCO1 cells at 1 uM after 4 hrs using biotin labeled DLKPSNLLLNTTCDLK probe by mass-spectrometric analysis relative to control. The class given is cell-based.
Mitogen-activated protein kinase 1 (Homo sapiens), sequence (P28482 whole entry): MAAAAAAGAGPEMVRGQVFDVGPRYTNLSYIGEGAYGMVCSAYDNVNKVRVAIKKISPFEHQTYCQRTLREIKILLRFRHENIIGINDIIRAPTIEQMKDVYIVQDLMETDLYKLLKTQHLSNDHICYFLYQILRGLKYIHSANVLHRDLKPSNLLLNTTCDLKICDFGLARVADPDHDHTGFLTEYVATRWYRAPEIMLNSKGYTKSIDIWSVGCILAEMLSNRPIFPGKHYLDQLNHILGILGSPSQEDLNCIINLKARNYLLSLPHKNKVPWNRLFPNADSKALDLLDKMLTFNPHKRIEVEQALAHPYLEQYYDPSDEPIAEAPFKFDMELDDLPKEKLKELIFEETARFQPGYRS
Assay [3] addresses Mitogen-activated protein kinase 7 (Homo sapiens) (UniProt Q13164). Nature of the assay: Inhibition of Erk5 in human SKCO1 cells at 1 uM after 4 hrs using biotin labeled DLKPSNLLVNENCELK probe by mass-spectrometric analysis relative to control. It counts as cell-based.
Assay [4] addresses Dual specificity mitogen-activated protein kinase kinase 2 (Homo sapiens) (UniProt P36507). Nature of the assay: Inhibition of MAP2K2 in human SKCO1 cells at 1 uM after 4 hrs using biotin labeled DVKPSNILVNSR probe by mass-spectrometric analysis relative to control. The class given is cell-based. Summed up:
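Live SK-CO-1 cells treated 4 h at 1 μM (DMSO control); cells lysed and lysates labeled with lysine-reactive ATP/ADP-biotin probe (KiNativ); probe-labeled kinase peptides quantified by mass spectrometry; inhibition expressed as percent reduction in probe-dependent recovery versus DMSO-treated cells.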

Assay [5] deals with Mitogen-activated protein kinase kinase kinase 5 (Homo sapiens) (UniProt Q99683). Nature of the assay: Inhibition of MAP3K5 in human SKCO1 cells at 1 uM after 4 hrs using biotin labeled DIKGDNVLINTYSGVLK probe by mass-spectrometric analysis relative to control. The class given is cell-based.
Mitogen-activated protein kinase kinase kinase 5 (Homo sapiens), sequence (Q99683 whole entry): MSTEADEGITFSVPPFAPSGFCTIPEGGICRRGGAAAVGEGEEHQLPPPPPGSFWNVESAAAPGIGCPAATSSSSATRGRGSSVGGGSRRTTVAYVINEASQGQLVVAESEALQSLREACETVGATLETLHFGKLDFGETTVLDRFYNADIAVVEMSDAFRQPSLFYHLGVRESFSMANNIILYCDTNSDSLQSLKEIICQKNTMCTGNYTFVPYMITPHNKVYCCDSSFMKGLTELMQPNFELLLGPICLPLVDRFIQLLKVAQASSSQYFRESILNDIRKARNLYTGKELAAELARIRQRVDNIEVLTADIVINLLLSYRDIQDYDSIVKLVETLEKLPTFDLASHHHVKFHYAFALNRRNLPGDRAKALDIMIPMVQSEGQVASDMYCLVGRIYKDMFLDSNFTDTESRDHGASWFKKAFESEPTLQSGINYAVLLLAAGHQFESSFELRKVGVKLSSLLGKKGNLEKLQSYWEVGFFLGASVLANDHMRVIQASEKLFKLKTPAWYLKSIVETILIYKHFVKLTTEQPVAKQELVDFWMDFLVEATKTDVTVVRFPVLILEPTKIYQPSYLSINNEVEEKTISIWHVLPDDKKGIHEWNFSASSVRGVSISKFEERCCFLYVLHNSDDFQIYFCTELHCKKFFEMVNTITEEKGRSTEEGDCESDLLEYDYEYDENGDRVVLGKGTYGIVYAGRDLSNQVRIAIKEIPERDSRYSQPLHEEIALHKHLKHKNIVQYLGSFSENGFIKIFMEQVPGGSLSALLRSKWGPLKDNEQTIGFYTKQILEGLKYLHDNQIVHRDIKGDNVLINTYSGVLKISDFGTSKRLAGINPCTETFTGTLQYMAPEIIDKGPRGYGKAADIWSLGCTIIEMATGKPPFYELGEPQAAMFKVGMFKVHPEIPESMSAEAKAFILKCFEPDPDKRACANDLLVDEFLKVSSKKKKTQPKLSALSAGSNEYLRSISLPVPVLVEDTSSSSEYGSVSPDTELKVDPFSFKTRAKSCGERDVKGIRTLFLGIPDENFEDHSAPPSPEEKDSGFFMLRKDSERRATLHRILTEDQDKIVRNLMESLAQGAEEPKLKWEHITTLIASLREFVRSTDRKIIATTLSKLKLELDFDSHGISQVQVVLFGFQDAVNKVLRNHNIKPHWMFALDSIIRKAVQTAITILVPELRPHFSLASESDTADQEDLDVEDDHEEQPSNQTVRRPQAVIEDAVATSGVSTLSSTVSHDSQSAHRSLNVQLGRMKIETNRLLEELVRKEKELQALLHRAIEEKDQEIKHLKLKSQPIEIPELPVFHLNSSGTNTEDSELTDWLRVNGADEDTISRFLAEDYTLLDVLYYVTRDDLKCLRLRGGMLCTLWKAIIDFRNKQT
The target in assay [6] is Serine/threonine-protein kinase greatwall (Homo sapiens) (UniProt Q96GX5). Nature of the assay: Inhibition of MASTL in human SKCO1 cells at 1 uM after 4 hrs using biotin labeled LYAVKVVK probe by mass-spectrometric analysis relative to control. It counts as cell-based.
Serine/threonine-protein kinase greatwall (Homo sapiens), sequence (Q96GX5 whole entry): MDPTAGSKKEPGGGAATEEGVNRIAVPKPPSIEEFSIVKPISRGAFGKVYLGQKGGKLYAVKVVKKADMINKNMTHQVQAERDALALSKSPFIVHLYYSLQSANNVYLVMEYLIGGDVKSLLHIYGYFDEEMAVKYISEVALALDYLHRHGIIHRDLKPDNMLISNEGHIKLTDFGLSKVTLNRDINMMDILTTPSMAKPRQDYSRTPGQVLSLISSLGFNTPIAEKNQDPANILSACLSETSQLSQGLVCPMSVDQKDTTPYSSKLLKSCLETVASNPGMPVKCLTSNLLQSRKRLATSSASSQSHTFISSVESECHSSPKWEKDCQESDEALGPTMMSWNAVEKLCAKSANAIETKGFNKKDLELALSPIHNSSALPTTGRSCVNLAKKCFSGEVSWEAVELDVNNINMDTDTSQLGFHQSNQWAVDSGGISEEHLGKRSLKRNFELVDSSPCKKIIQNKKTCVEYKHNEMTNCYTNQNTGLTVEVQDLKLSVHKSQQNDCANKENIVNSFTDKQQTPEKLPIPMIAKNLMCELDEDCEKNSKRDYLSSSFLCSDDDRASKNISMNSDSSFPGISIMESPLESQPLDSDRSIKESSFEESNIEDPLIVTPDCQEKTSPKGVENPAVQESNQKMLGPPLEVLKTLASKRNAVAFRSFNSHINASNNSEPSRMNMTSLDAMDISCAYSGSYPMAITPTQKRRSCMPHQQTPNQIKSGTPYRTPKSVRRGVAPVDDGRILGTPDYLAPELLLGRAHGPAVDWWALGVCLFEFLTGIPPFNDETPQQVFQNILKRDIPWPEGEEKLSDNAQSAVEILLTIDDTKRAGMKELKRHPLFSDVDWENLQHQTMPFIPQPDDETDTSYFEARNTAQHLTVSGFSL
The target in assay [7] is Serine/threonine-protein kinase Nek6 (Homo sapiens) (UniProt Q9HC98). As to the kind of experiment: Inhibition of NEK6 in human SKCO1 cells at 1 uM after 4 hrs using biotin labeled DIKPANVFITATGVVK probe by mass-spectrometric analysis relative to control. The class given is cell-based.
Serine/threonine-protein kinase Nek6 (Homo sapiens), sequence (Q9HC98 whole entry): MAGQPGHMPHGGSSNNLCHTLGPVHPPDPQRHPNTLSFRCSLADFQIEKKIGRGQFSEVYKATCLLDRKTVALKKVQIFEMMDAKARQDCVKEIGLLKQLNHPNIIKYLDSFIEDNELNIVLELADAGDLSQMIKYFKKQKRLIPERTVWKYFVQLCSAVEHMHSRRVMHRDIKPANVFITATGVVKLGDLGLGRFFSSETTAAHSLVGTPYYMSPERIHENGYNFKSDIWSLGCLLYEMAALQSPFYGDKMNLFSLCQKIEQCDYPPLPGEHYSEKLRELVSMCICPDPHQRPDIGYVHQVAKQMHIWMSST
Assay [8] deals with Serine/threonine-protein kinase Nek7 (Homo sapiens) (UniProt Q8TDX7). Nature of the assay: Inhibition of NEK7 in human SKCO1 cells at 1 uM after 4 hrs using biotin labeled DIKPANVFITATGVVK probe by mass-spectrometric analysis relative to control. It counts as cell-based.
Serine/threonine-protein kinase Nek7 (Homo sapiens), sequence (Q8TDX7 whole entry, looked up): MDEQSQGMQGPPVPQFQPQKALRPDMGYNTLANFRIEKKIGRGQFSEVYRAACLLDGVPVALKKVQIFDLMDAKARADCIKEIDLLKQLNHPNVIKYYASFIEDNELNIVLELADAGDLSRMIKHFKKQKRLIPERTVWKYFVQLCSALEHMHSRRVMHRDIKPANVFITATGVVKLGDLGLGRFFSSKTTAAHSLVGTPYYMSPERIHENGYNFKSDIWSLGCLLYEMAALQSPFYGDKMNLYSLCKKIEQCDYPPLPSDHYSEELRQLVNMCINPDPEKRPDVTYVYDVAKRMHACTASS
In assay [9] the target is Mitogen-activated protein kinase 14 (Homo sapiens) (UniProt Q16539). As to the kind of experiment: Inhibition of p38a in human SKCO1 cells at 1 uM after 4 hrs using biotin labeled DLKPSNLAVNEDCELK probe by mass-spectrometric analysis relative to control. It counts as cell-based. In short, it runs like this: (§1)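 Live SK-CO-1 cells exposed to compound at 1 μM or DMSO for 4 h (KiNativ). Lysates then labeled with lysine-reactive ATP/ADP-biotin probe, and probe-labeled kinase peptides quantified by mass spectrometry. Percent inhibition of probe-dependent recovery calculated relative to DMSO-treated cells.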

Assay [10] has as its target SRSF protein kinase 1 (Homo sapiens) (UniProt Q96SB4). Nature of the assay: Inhibition of SRPK1 in human SKCO1 cells at 1 uM after 4 hrs using biotin labeled IIHTDIKPENILLSVNEQYIR probe by mass-spectrometric analysis relative to control. The class given is cell-based. Summed up: as §1
Assay [11] deals with Tyrosine-protein kinase SYK (Homo sapiens) (UniProt P43405). As to the kind of experiment: Inhibition of SYK in human SKCO1 cells at 1 uM after 4 hrs using biotin labeled ISDFGLSKALR probe by mass-spectrometric analysis relative to control. The class given is cell-based. Summed up:
as §1

For assay [12], the target named is Tyrosine-protein kinase ZAP-70 (Homo sapiens) (UniProt P43403). As to the kind of experiment: Inhibition of ZAP70 in human SKCO1 cells at 1 uM after 4 hrs using biotin labeled ISDFGLSKALGADDSYYTAR probe by mass-spectrometric analysis relative to control. The class given is cell-based.
Tyrosine-protein kinase ZAP-70 (Homo sapiens), sequence (P43403 whole entry): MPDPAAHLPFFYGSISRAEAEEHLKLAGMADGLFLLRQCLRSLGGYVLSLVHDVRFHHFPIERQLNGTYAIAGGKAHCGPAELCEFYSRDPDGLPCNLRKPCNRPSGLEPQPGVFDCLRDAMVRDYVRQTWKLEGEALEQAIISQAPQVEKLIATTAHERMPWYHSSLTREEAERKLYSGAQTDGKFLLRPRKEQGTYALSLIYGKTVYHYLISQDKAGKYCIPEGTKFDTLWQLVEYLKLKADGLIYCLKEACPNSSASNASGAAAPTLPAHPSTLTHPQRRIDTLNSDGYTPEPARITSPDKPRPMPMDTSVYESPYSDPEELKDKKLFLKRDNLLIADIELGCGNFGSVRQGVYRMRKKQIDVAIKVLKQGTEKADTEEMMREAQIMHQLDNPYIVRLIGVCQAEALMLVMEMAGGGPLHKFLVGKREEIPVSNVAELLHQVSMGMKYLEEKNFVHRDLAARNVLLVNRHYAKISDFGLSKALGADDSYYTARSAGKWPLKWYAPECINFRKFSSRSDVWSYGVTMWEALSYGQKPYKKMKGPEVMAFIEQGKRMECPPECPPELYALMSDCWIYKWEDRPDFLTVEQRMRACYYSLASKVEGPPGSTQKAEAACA
The next assay concerns BaF3. As to the kind of experiment: Antiproliferative activity against mouse BA/F3 cells harboring KRAS G12D mutant after 72 hrs in presence of IL-3 by CellTiter-Glo assay. The class given is functional, cell-based. The following applies: BaF3, 72 h.
The next assay concerns PANC-1. Nature of the assay: Antiproliferative activity against human PANC1 cells harboring KRAS G12D mutant after 72 hrs by CellTiter-Glo assay. To be noted: PANC-1, 72 h. It counts as functional, cell-based.
Assay [13] in a line: Antiproliferative activity against human URMC6 cells harboring wild type KRAS after 72 hrs by CellTiter-Glo assay. The class given is functional, cell-based.
The target in assay [14] is Tyrosine-protein kinase FRK (Homo sapiens) (UniProt P42685). Nature of the assay: Inhibition of FRK in human SKCO1 cells at 1 uM after 4 hrs using biotin labeled HEIKLPVK probe by mass-spectrometric analysis relative to control. It counts as cell-based.
For assay [15], the target named is Tyrosine-protein kinase JAK1 (Homo sapiens) (UniProt P23458). As to the kind of experiment: Inhibition of JAK1 domain1 in human SKCO1 cells at 1 uM after 4 hrs using biotin labeled QLASALSYLEDKDLVHGNVCTKNLLLAR probe by mass-spectrometric analysis relative to control. The class given is cell-based.
Tyrosine-protein kinase JAK1 (Homo sapiens), sequence (P23458 whole entry, the tested form may be a part): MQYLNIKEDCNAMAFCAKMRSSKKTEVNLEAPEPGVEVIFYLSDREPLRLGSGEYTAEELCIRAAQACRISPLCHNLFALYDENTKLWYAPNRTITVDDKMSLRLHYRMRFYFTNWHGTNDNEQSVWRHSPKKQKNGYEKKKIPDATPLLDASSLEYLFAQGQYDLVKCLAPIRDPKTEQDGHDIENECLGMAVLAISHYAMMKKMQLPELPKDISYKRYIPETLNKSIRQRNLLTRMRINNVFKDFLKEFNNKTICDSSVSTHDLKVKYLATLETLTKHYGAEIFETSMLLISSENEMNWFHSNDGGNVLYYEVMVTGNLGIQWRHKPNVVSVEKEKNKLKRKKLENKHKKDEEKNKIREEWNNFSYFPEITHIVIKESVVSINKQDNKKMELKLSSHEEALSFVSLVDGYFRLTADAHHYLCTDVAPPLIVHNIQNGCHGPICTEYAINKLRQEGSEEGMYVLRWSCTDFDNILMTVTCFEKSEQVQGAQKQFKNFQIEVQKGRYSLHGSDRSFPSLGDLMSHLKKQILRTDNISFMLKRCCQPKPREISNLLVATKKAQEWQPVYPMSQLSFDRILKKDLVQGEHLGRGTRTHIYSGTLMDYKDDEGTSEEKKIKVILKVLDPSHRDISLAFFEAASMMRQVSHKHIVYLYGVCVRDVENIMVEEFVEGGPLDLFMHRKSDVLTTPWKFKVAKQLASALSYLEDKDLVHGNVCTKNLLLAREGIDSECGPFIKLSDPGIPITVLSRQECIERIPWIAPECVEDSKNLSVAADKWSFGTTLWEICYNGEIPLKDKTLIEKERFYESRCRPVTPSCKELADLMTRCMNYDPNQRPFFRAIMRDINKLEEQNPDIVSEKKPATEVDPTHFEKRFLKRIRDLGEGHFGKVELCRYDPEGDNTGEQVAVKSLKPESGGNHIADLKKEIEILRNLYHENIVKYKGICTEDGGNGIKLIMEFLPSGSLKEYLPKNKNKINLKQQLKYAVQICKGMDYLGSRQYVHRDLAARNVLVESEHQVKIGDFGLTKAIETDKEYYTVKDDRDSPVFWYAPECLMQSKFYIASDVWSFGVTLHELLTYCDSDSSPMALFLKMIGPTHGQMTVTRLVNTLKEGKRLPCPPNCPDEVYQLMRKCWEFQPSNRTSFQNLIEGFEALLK
Assay [16] addresses Serine/threonine-protein kinase Sgk3 (Homo sapiens) (UniProt Q96BR1). As to the kind of experiment: Inhibition of SGK3 in human SKCO1 cells at 1 uM after 4 hrs using biotin labeled FYAVKVLQK probe by mass-spectrometric analysis relative to control. The class given is cell-based.
A further assay relates to NCI-H23. As to the kind of experiment: Antiproliferative activity against human NCI-H23 cells harboring KRAS G12C mutant after 72 hrs by CellTiter-Glo assay. The class given is functional, cell-based. In short, it runs like this:
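NCI-H23 or NCI-H358 cells seeded at 2000 cells/well and grown 48 h before drug. Varying doses were added and cells incubated 72 h. Viability was read as CellTiter-Glo luminescence, and growth-inhibition IC50 was calculated from dose-response curves.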

The target in assay [17] is T1, Mitogen-activated protein kinase kinase kinase 7 (Homo sapiens) (UniProt O43318).
T1 sequence (whole entry): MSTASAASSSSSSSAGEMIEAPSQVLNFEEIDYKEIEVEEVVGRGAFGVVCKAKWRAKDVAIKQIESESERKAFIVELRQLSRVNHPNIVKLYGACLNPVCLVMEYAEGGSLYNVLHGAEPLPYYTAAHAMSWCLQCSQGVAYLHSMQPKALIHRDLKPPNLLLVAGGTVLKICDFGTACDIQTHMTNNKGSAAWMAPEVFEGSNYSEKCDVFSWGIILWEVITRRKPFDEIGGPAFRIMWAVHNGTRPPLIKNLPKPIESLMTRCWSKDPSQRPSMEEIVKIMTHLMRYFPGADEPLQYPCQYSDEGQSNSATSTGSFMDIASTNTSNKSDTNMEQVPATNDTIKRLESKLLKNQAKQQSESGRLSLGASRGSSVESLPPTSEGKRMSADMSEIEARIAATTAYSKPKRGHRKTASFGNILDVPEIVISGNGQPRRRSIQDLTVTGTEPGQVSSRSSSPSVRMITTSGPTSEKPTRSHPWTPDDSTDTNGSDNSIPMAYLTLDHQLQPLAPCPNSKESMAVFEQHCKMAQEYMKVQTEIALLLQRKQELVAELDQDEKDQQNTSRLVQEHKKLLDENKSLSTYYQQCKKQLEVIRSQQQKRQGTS
To be noted: NCI-H358, 1 uM.

The target of assay [18] is T1, Mitogen-activated protein kinase kinase kinase 7 (Homo sapiens). To be noted: 0.6 uM.

Calls of active or inactive are those of the source. The calls are words filed in the database; no cut-off is given here.

`C=CC(=O)Nc1ccccc1Oc1nc(Nc2cnn(CCOC)c2)ncc1Cl`: the inhibition in [1] is 6.7%; in assay [2] it was 55.7%; in [3], 11.6%; in [4], 7.9%; in assay [5], 10%; in assay [6], 41.3%. Also, the inhibition in assay [7] was -0.4%; in [8], -0.4%; in assay [9], -3.3%; in assay [10] it was -6.1%; in assay [11] it was -0.4%; in [12], 34.1%. Further, the IC50 with BaF3 worked out at 0.302 µM; in the assay on PANC-1 it was 5.61 µM; in assay [13], 2.62 µM.

`C=CC(=O)Nc1ccccc1Nc1nc(Nc2ccc(N3CCN(C)CC3)cc2)ncc1Cl`: the inhibition in assay [2] was 42.6%; in [14], 39.2%; in assay [15] it was 64.7%; in [5], 25.5%; in assay [9], -7.7%; in assay [16] it was -2.7%. Besides, the inhibition was 2.9% in [10] and -1.2% in assay [11]. Besides, the result in the assay with NCI-H23 was Active. The inhibition result in [17] and in assay [18] was “Active” each time.

As to `COc1cc(O)c2c(c1)/C=C/C[C@H](O)[C@H](O)C(=O)/C=C\C[C@H](C)OC2=O`, the inhibition in assay [1] was -7.7%; in assay [3] it was 12.4%; in assay [14], -9.6%; in [15], 21.6%; in assay [4], 95%; in [6], 51.7%. Further, the inhibition is 4.9% in [7], 4.9% in assay [8], -1.4% in assay [16] and 63.6% in assay [12]. For the same compound, the IC50 in the assay on BaF3 worked out at 0.012 µM; in the assay with PANC-1, 2.5 µM; in assay [13], 1.45 µM; in the assay with NCI-H23 (NCI-H23, 72 h), 1 µM. Besides, the inhibition result in [17] and in [18] was “Active” each time.
